In ChEMBL document CHEMBL1124106, “Synthesis of diethylenetriaminepentaacetic acid conjugated inulin and utility for cellular uptake of liposomes” (J Med Chem, 1988):
Where “and” joins values, the source holds several entries; their conditions need not be identical. Equal values may be shown once.

Experiments:
Mus musculus [1] = experiment: Biodistribution in mice tail, after 12 hr of intravenous administration of 1-2 ug of compound (entrapped in bovine brain sphingomyelin/ cholesterol multilamellar vehicles); assay type: ADME, organism-based; conditions: in vivo
How it was run: (§1)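 BALB/c mice (about 25 g), groups of 2–5. Compound ¹¹¹In-loaded into SM/CH (2:1, mol/mol) multilamellar vesicles, given as a single tail-vein injection. Lipid dose was 1–2 μg phospholipid/g body weight, in 50–100 μL carrying about 100 000 cpm. Mice were killed by cervical dislocation. Organs were rinsed, blotted, weighed and γ-counted, with blood background subtracted. Values are % injected dose ± SD.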

Mus musculus [2] = experiment: Biodistribution of compound in mice liver after 0.17 hr of intravenous injection; assay type: ADME, organism-based; conditions: in vivo
How it was run: (§2)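 BALB/c mice (about 25 g), n = 4. Free ¹¹¹In- or ⁶⁷Ga-labeled compound (50–100 μL, about 100 000 cpm) was injected into a tail vein. Mice were held in separate cages and killed by cervical dislocation, with blood and cumulative excreta collected. Tissues were rinsed, blotted, weighed and γ-counted, with blood background subtracted (blood volume 8.0%). Values are % injected dose ± SD.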

Mus musculus [3] = experiment: Biodistribution in mice leg muscle, after 12 hr of intravenous administration of 1-2 ug of compound (entrapped in bovine brain sphingomyelin/ cholesterol multilamellar vehicles); assay type: ADME, organism-based, Muscle tissue; conditions: in vivo
How it was run: (§3)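 BALB/c mice (about 25 g), 3–5 per group, given 50–100 μL tail-vein injection of 111In-labeled conjugate entrapped in SM/CH (2:1 mol/mol) multilamellar vesicles, approx. 100 000 cpm; dose 1–2 μg phospholipid/g body weight. Killed by cervical dislocation at set times; blood, cumulative excretion and rinsed, blotted, weighed tissues γ-counted, blood background subtracted. Result is % injected dose ± SD.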

Mus musculus [4] = experiment: Biodistribution in mice kidneys, after 1 hr of intravenous administration of 1-2 ug of compound (entrapped in bovine brain sphingomyelin/ cholesterol multilamellar vehicles); conditions: in vivo
Mus musculus [5] = experiment: Biodistribution in mice intestine, after 24 hr of intravenous administration of 1-2 ug of compound (entrapped in bovine brain sphingomyelin/ cholesterol multilamellar vehicles); assay type: ADME, organism-based; conditions: in vivo; how it was run: as §3
Mus musculus [6] = experiment: Biodistribution of compound in mice intestine after 21 hr of intravenous injection; assay type: ADME, organism-based; conditions: in vivo; how it was run: as §2
[7] = Biodistribution in mice excretion, after 24 hr of intravenous administration of 1-2 ug of ofcompound (entrapped in bovine brain sphingomyelin/ cholesterol multilamellar vehicles); assay type: ADME, organism-based; conditions: mouse, excretion (excreta, not specified further), read-out: ID; how it was run: as §3
Mus musculus [8] = experiment: Biodistribution in mice intestine, after 1 hr of intravenous administration of 1-2 ug of compound (entrapped in bovine brain sphingomyelin/ cholesterol multilamellar vehicles); assay type: ADME, organism-based; conditions: in vivo; how it was run: as §3
Mus musculus [9] = experiment: Biodistribution of compound in mice spleen after 0.17 hr of intravenous injection; assay type: ADME, organism-based; conditions: in vivo; how it was run: as §2
[10] = Biodistribution in mice excretion, after 12 hr of intravenous administration of 1-2 ug of compound (entrapped in bovine brain sphingomyelin/ cholesterol multilamellar vehicles); assay type: ADME, organism-based; conditions: mouse, excretion (excreta, not specified further), read-out: ID; how it was run: as §3
Mus musculus [11] = experiment: Biodistribution in mice tail, after 24 hr of intravenous administration of 1-2 ug of compound (entrapped in bovine brain sphingomyelin/ cholesterol multilamellar vehicles); assay type: ADME, organism-based; conditions: in vivo; how it was run: as §1
Mus musculus [12] = experiment: Biodistribution of compound in mice intestine after 0.17 hr of intravenous injection; assay type: ADME, organism-based; conditions: in vivo; how it was run: as §2
Mus musculus [13] = experiment: Biodistribution of compound in mice kidneys after 21 hr of intravenous injection; assay type: ADME, organism-based, Kidney; conditions: in vivo; how it was run: as §2
Mus musculus [14] = experiment: Biodistribution in mice carcass, after 1 hr of intravenous administration of 1-2 ug ofcompound (entrapped in bovine brain sphingomyelin/ cholesterol multilamellar vehicles); assay type: ADME, organism-based; conditions: in vivo; how it was run: as §3
Mus musculus [15] = experiment: Biodistribution of compound in mice blood after 1 hr of intravenous injection; assay type: ADME, organism-based; conditions: in vivo; how it was run: as §2
Mus musculus [16] = experiment: Biodistribution in mice stomach, after 12 hr of intravenous administration of 1-2 ug of compound (entrapped in bovine brain sphingomyelin/ cholesterol multilamellar vehicles); assay type: ADME, organism-based; conditions: in vivo; how it was run: as §1
Mus musculus [17] = experiment: Biodistribution in mice blood, after 48 hr of intravenous administration of 1-2 ug of compound (entrapped in bovine brain sphingomyelin/ cholesterol multilamellar vehicles); assay type: ADME, organism-based; conditions: in vivo; how it was run: as §3
Mus musculus [18] = experiment: (§4) Biodistribution of compound in mice excretion after 0.17 hr of intravenous injection; assay type: ADME, organism-based; conditions: in vivo, 0.17 h; how it was run: as §2
[19] = as §4; assay type: ADME, organism-based; conditions: mouse, excretion (excreta, not specified further), read-out: ID; how it was run: as §2
Mus musculus [20] = experiment: Biodistribution in mice lung, after 12 hr of intravenous administration of 1-2 ug ofcompound (entrapped in bovine brain sphingomyelin/ cholesterol multilamellar vehicles); assay type: ADME, organism-based; conditions: in vivo; how it was run: as §3
Mus musculus [21] = experiment: Biodistribution of compound in mice leg muscle after 21 hr of intravenous injection; assay type: ADME, organism-based, Muscle tissue; conditions: in vivo; how it was run: as §2
Mus musculus [22] = experiment: Biodistribution in mice leg muscle, after 1 hr of intravenous administration of 1-2 ug ofcompound (entrapped in bovine brain sphingomyelin/ cholesterol multilamellar vehicles); assay type: ADME, organism-based, Muscle tissue; conditions: in vivo; how it was run: as §3
Mus musculus [23] = experiment: Biodistribution in mice kidneys, after 48 hr of intravenous administration of 1-2 ug of compound (entrapped in bovine brain sphingomyelin/ cholesterol multilamellar vehicles); assay type: ADME, organism-based, Kidney; conditions: in vivo; how it was run: as §3
Mus musculus [24] = experiment: Biodistribution in mice carcass, after 12 hr of intravenous administration of 1-2 ug of compound (entrapped in bovine brain sphingomyelin/ cholesterol multilamellar vehicles); assay type: ADME, organism-based; conditions: in vivo; how it was run: as §3
Mus musculus [25] = experiment: Biodistribution in mice fat, after 48 hr of intravenous administration of 1-2 ug of compound (entrapped in bovine brain sphingomyelin/ cholesterol multilamellar vehicles); assay type: ADME, organism-based; conditions: in vivo; how it was run: as §3
Mus musculus [26] = experiment: Biodistribution of compound in mice carcass after 21 hr of intravenous injection; assay type: ADME, organism-based; conditions: in vivo; how it was run: as §2
Mus musculus [27] = experiment: Biodistribution of compound in mice skin after 1 hr of intravenous injection; assay type: ADME, organism-based, Zone of skin; conditions: in vivo; how it was run: as §2
Mus musculus [28] = experiment: Biodistribution in mice liver, after 12 hr of intravenous administration of 1-2 ug of compound (entrapped in bovine brain sphingomyelin/ cholesterol multilamellar vehicles); assay type: ADME, organism-based; conditions: in vivo; how it was run: as §3
Mus musculus [29] = experiment: Biodistribution in mice kidneys, after 24 hr of intravenous administration of 1-2 ug of compound (entrapped in bovine brain sphingomyelin/ cholesterol multilamellar vehicles); assay type: ADME, organism-based, Kidney; conditions: in vivo; how it was run: as §3
Mus musculus [30] = experiment: Biodistribution of compound in mice skin after 0.17 hr of intravenous injection; assay type: ADME, organism-based, Zone of skin; conditions: in vivo; how it was run: as §2
Mus musculus [31] = experiment: Biodistribution in mice spleen, after 48 hr of intravenous administration of 1-2 ug of compound (entrapped in bovine brain sphingomyelin/ cholesterol multilamellar vehicles); assay type: ADME, organism-based; conditions: in vivo; how it was run: as §3
Mus musculus [32] = experiment: Biodistribution in mice heart, after 24 hr of intravenous administration of 1-2 ug of compound (entrapped in bovine brain sphingomyelin/ cholesterol multilamellar vehicles); assay type: ADME, organism-based; conditions: in vivo; how it was run: as §3
Mus musculus [33] = experiment: (§5) Biodistribution of compound in mice excretion after 21 hr of intravenous injection; assay type: ADME, organism-based; conditions: in vivo, 21 h; how it was run: as §2
[34] = as §5; assay type: ADME, organism-based; conditions: mouse, excretion (excreta, not specified further), read-out: ID; how it was run: as §2
Mus musculus [35] = experiment: Biodistribution in mice spleen, after 12 hr of intravenous administration of 1-2 ug of compound (entrapped in bovine brain sphingomyelin/ cholesterol multilamellar vehicles); assay type: ADME, organism-based; conditions: in vivo; how it was run: as §3
Mus musculus [36] = experiment: Biodistribution in mice heart, after 48 hr of intravenous administration of 1-2 ug of compound (entrapped in bovine brain sphingomyelin/ cholesterol multilamellar vehicles); assay type: ADME, organism-based; conditions: in vivo; how it was run: as §3
Mus musculus [37] = experiment: Biodistribution in mice brain, after 48 hr of intravenous administrating 1-2 ug of compound (entrapped in bovine brain sphingomyelin/ cholesterol multilamellar vehicles); assay type: ADME, organism-based; conditions: in vivo; how it was run: as §3
Mus musculus [38] = experiment: Biodistribution of compound in mice tail after 0.17 hr of intravenous injection; assay type: ADME, organism-based; conditions: in vivo; how it was run: as §2
Mus musculus [39] = experiment: Biodistribution in mice spleen, after 24 hr of intravenous administration of 1-2 ug of compound (entrapped in bovine brain sphingomyelin/ cholesterol multilamellar vehicles); assay type: ADME, organism-based; conditions: in vivo; how it was run: as §3

ID (Mus musculus [1]): 2.7%
ID (Mus musculus [2]): 0.6% and 1.3%
ID (Mus musculus [3]): 0.4%
ID (Mus musculus [4]): 0.5%
ID (Mus musculus [5]): 0.8%
ID (Mus musculus [6]): 2.2% and 5.8%
dose excreted at 24 h [7]: 0%
ID (Mus musculus [8]): 0.7%
ID (Mus musculus [9]): 0.2% and 0.1%
dose excreted at 12 h [10]: 0%
ID (Mus musculus [11]): 0.9%
ID (Mus musculus [12]): 2.2% and 2.4%
ID (Mus musculus [13]): 0.8% and 0.9%
ID (Mus musculus [14]): 4%
ID (Mus musculus [15]): 1.1% and 4.5%
ID (Mus musculus [16]): 0.2%
ID (Mus musculus [17]): 0.4%
ID (Mus musculus [18]): 3.2%
dose excreted at 0.17 h [19]: 3.6%
ID (Mus musculus [20]): 0.1%
ID (Mus musculus [21]): 0.2% and 0.3%
ID (Mus musculus [22]): 0.3%
ID (Mus musculus [23]): 0.4%
ID (Mus musculus [24]): 2%
ID (Mus musculus [25]): 0.1%
ID (Mus musculus [26]): 0.8% and 3%
ID (Mus musculus [27]): 5.8% and 7.7%
ID (Mus musculus [28]): 73.6%
ID (Mus musculus [29]): 0.5%
ID (Mus musculus [30]): 15.6% and 15.1%
ID (Mus musculus [31]): 2.9%
ID (Mus musculus [32]): 0%
ID (Mus musculus [33]): 69.5%
dose excreted at 21 h [34]: 77.1%
ID (Mus musculus [35]): 4%
ID (Mus musculus [36]): 0%
ID (Mus musculus [37]): 0.2%
ID (Mus musculus [38]): 3.8% and 3.7%
ID (Mus musculus [39]): 1.9%
Structure (SMILES): NCCNC(=O)CN(CCN(CCN(CC(=O)O)CC(=O)O)CC(=O)O)CC(=O)O
